From ChEMBL document CHEMBL4732185, “Synthesis, biological evaluation and structure-activity relationship of novel dichloroacetophenones targeting pyruvate dehydrogenase kinases with potent anticancer activity” (Eur J Med Chem, 2021)
pEC50, pIC50: −log10 of the molar value. One block for each compound: values may come before it. Calls of active or inactive are those of the source. The rule behind the calls is not given here.

Assays:
[1] = test system: MCF7; assay: Antiproliferative activity against human MCF7 cells assessed as growth inhibition at 10 uM after 72 hrs by MTT assay relative to control; type: functional; settings: for inhibition of growth at 10 µM: read-out: GI
Method in brief: (§1)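 Single-concentration MTT screen on MCF-7 and A549 cells grown in DMEM + 10% FBS. Cells at 3000–6000/well, cultured overnight, then given compound in buffer with 1% DMSO for 72 h. MTT (0.5 mg/mL) added for 4 h, formazan dissolved in DMSO, A570 read. Percent inhibition reported as the average ± S.D. of three independent measurements.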

[2] = test system: MCF7; assay: Antiproliferative activity against human MCF7 cells assessed as growth inhibition at 1 uM after 72 hrs by MTT assay relative to control; type: functional; settings: for inhibition of growth at 1 µM: read-out: GI; method in brief: as §1
[3] = test system: A549; assay: Antiproliferative activity against human A549 cells assessed as growth inhibition at 10 uM after 72 hrs by MTT assay relative to control; type: functional; settings: for inhibition of growth at 10 µM: read-out: GI; method in brief: as §1
[4] = test system: A549; assay: Antiproliferative activity against human A549 cells assessed as growth inhibition at 1 uM after 72 hrs by MTT assay relative to control; type: functional; settings: for inhibition of growth at 1 µM: read-out: GI; method in brief: as §1
[5] = organism: Homo sapiens; assay: Inhibition of PDK (unknown origin) using RYHGHSMSDP as substrate at 1 uM after 30 mins by Kinase-Glo luminescent assay
[6] = test system: A549; assay: Antiproliferative activity against human A549 cells assessed as growth inhibition after 72 hrs by MTT assay; type: functional, cell-based; settings: for pIC50: Homo sapiens, A549, 72 h, read-out: IC50
Method in brief: (§2)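 MTT viability assay. Cancer lines seeded at 3000–6000 cells/well and L02 at 7000 cells/well, cultured overnight, then exposed to a full dose range for 72 h. MTT (0.5 mg/mL) added for 4 h, supernatant removed, formazan dissolved in DMSO, absorbance read at 570 nm. IC50 taken as the mean of three independent experiments. Cells grown in DMEM + 10% FBS, 37 °C, 5% CO2.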

[7] = test system: MCF7; assay: Antiproliferative activity against human MCF7 cells assessed as growth inhibition after 72 hrs by MTT assay; type: functional, cell-based; settings: for pIC50: Homo sapiens, MCF7, 72 h, read-out: IC50; method in brief: as §2
[8] = test system: SH-SY5Y; assay: Antiproliferative activity against human SHSY-5Y cells assessed as growth inhibition after 72 hrs by MTT assay; type: functional, cell-based; settings: for pIC50: Homo sapiens, SH-SY5Y, 72 h, read-out: IC50; method in brief: as §2
[9] = test system: HCT-116; assay: Antiproliferative activity against human HCT-116 cells assessed as growth inhibition after 72 hrs by MTT assay; type: functional, cell-based; settings: for pIC50: Homo sapiens, HCT-116, 72 h, read-out: IC50; method in brief: as §2
[10] = test system: A-375; assay: Antiproliferative activity against human A375 cells assessed as growth inhibition after 72 hrs by MTT assay; type: functional, cell-based; settings: for pIC50: Homo sapiens, A-375, 72 h, read-out: IC50; method in brief: as §2
[11] = test system: PC-3; assay: Antiproliferative activity against human PC3 cells assessed as growth inhibition after 72 hrs by MTT assay; type: functional, cell-based; settings: for pIC50: Homo sapiens, PC-3, 72 h, read-out: IC50; method in brief: as §2
[12] = test system: L02; assay: Cytotoxicity against human L02 cells assessed as reduction in cell viability after 72 hrs by MTT assay; type: cell-based; settings: for pIC50: Homo sapiens, L02, 72 h, read-out: IC50; method in brief: as §2
[13] = Inhibition of PDK (unknown origin) using RYHGHSMSDP as substrate after 30 mins by Kinase-Glo luminescent assay; parameters: species or system Homo sapiens
[14] = test system: A-375; assay: Induction of apoptosis in human A375 cells assessed as viable cells at 5 uM after 36 hrs by annexinV-FITC/propidium iodide staining based flow cytometric analysis (reference value: 94.15%); type: functional; settings: read-out: Activity
[15] = test system: A-375; assay: Induction of apoptosis in human A375 cells assessed as early apoptotic cells at 5 uM after 36 hrs by annexinV-FITC/propidium iodide staining based flow cytometric analysis (reference value: 3.2%); type: functional
[16] = test system: A-375; assay: Induction of apoptosis in human A375 cells assessed as late apoptotic cells at 5 uM after 36 hrs by annexinV-FITC/propidium iodide staining based flow cytometric analysis (reference value: 1.02%); type: functional
[17] = test system: A-375; assay: Induction of apoptosis in human A375 cells assessed as necrotic cells at 5 uM after 36 hrs by annexinV-FITC/propidium iodide staining based flow cytometric analysis (reference value: 1.63%); type: functional
[18] = test system: A-375; assay: Induction of apoptosis in human A375 cells assessed as viable cells at 5 uM after 12 hrs by annexinV-FITC/propidium iodide staining based flow cytometric analysis (reference value: 97.94%); type: functional; settings: read-out: Activity
[19] = test system: A-375; assay: Induction of apoptosis in human A375 cells assessed as early apoptotic cells at 5 uM after 12 hrs by annexinV-FITC/propidium iodide staining based flow cytometric analysis (reference value: 0.87%); type: functional
[20] = test system: A-375; assay: Induction of apoptosis in human A375 cells assessed as late apoptotic cells at 5 uM after 12 hrs by annexinV-FITC/propidium iodide staining based flow cytometric analysis (reference value: 0.63%); type: functional
[21] = test system: A-375; assay: Induction of apoptosis in human A375 cells assessed as necrotic cells at 5 uM after 12 hrs by annexinV-FITC/propidium iodide staining based flow cytometric analysis (reference value: 0.56%); type: functional
[22] = test system: A-375; assay: Induction of apoptosis in human A375 cells assessed as viable cells at 5 uM after 24 hrs by annexinV-FITC/propidium iodide staining based flow cytometric analysis (Rvb= 97.94%); type: functional; settings: read-out: Activity
[23] = test system: A-375; assay: Induction of apoptosis in human A375 cells assessed as early apoptotic cells at 5 uM after 24 hrs by annexinV-FITC/propidium iodide staining based flow cytometric analysis (reference value: 0.87%); type: functional
[24] = test system: A-375; assay: Induction of apoptosis in human A375 cells assessed as late apoptotic cells at 5 uM after 24 hrs by annexinV-FITC/propidium iodide staining based flow cytometric analysis (reference value: 0.63%); type: functional
[25] = test system: A-375; assay: Induction of apoptosis in human A375 cells assessed as necrotic cells at 5 uM after 24 hrs by annexinV-FITC/propidium iodide staining based flow cytometric analysis (reference value: 0.56%); type: functional
[26] = test system: A-375; assay: Induction of cell cycle arrest in human A375 cells assessed as accumulation at G1 phase at 5 uM after 24 hrs by propidium iodide staining based flow cytometric analysis (reference value: 52.65%); type: functional
[27] = test system: A-375; assay: Induction of cell cycle arrest in human A375 cells assessed as accumulation at S phase at 5 uM after 24 hrs by propidium iodide staining based flow cytometric analysis (reference value: 37.33%); type: functional
[28] = test system: A-375; assay: Induction of cell cycle arrest in human A375 cells assessed as accumulation at G2 phase at 5 uM after 24 hrs by propidium iodide staining based flow cytometric analysis (reference value: 10.02%); type: functional
[29] = test system: A-375; assay: Inhibition of PDK in human A375 cells assessed as reduction in phosphorylation of PDC E1alpha at ser293 residues at 5 uM after 24 hrs by Western blot analysis; type: cell-based
Method in brief: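 A375 cells in 6-well plates, treated 24 h. Lysed 15 min and spun 12000 rpm at 4 °C for 15 min. Protein equalized by BCA and denatured in SDS buffer at 100 °C for 8 min. Run on SDS-PAGE, transferred to nitrocellulose, blocked in 5% milk 2 h, primary antibody overnight, HRP anti-rabbit IgG 2 h, ECL detection.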

Structure (SMILES): CN(C)C(=O)c1ccc(S(=O)(=O)c2ccc(NC(=O)[C@@](C)(O)C(F)(F)F)c(Cl)c2)cc1
growth inhibition (GI) [1]: inactive
growth inhibition (GI) [2]: inactive
growth inhibition (GI) [3]: inactive
growth inhibition (GI) [4]: inactive
inhibition [5]: 98.7%
IC50 ([6]; a549): Not Active
IC50 ([7]; mcf7): Not Active
IC50 ([8]; sh-sy5y): Not Active
IC50 ([9]; hct-116): Not Active
IC50 ([10]; a-375): Not Active
IC50 ([11]; pc-3): Not Active
IC50 ([12]; l02): Not Active
pEC50 [13]: 7.28

Structure (SMILES): O=C(c1ccc(-n2ccnc2)c([N+](=O)[O-])c1)C(Cl)Cl
inhibition of growth at 10 µM [1]: 90.5%
inhibition of growth at 1 µM [2]: 24.2%
inhibition of growth at 10 µM [3]: 96.6%
inhibition of growth at 1 µM [4]: 30.5%
inhibition [5]: 20.5%

Structure (SMILES): CC(C)Oc1ccc(C(=O)C(Cl)Cl)cc1[N+](=O)[O-]
inhibition of growth at 10 µM [1]: 73.4%
growth inhibition (GI) [2]: inactive
inhibition of growth at 10 µM [3]: 98.2%
inhibition of growth at 1 µM [4]: 18.7%
inhibition [5]: 72.4%
pIC50 [6]: 5.46
pIC50 [7]: 5.11
pIC50 [8]: 5.25
pIC50 [9]: 5.21
pIC50 [10]: 5.31
pIC50 [11]: 5.06
pIC50 [12]: 4.77
pEC50 [13]: 6.48
viability at 5 µM [14]: 68.9%
Activity [15]: 6.6%
Activity [16]: 18.83%
Activity [17]: 2.31%
viability at 5 µM [18]: 91.1%
Activity [19]: 2.43%
Activity [20]: 2.66%
Activity [21]: 3.77%
viability at 5 µM [22]: 84.2%
Activity [23]: 4.71%
Activity [24]: 6.83%
Activity [25]: 4.29%
Activity [26]: 58.34%
Activity [27]: 30.65%
Activity [28]: 11.01%
inhibition [29]: Active

Structure (SMILES): O=C(c1ccc(C2CC2)c([N+](=O)[O-])c1)C(Cl)Cl
inhibition of growth at 10 µM [1]: 87.8%
inhibition of growth at 1 µM [2]: 31.3%
inhibition of growth at 10 µM [3]: 95.9%
inhibition of growth at 1 µM [4]: 40.1%
inhibition [5]: 17.3%

Structure (SMILES): O=C(c1ccc(Nc2ccccc2)c([N+](=O)[O-])c1)C(Cl)Cl
inhibition of growth at 10 µM [1]: 97.1%
inhibition of growth at 1 µM [2]: 26.3%
inhibition of growth at 10 µM [3]: 97.4%
inhibition of growth at 1 µM [4]: 46.1%
inhibition [5]: 60.7%

Structure (SMILES): COc1ccc(Nc2ccc(C(=O)C(Cl)Cl)cc2[N+](=O)[O-])cc1OC
inhibition of growth at 10 µM [1]: 90.5%
inhibition of growth at 1 µM [2]: 24.2%
inhibition of growth at 10 µM [3]: 96.6%
inhibition of growth at 1 µM [4]: 40.5%
inhibition [5]: 66.4%

The next lines start with results.

inhibition [5]: 80%
pIC50 [6]: 6.48
pIC50 [7]: 5.92
pIC50 [8]: 6.00
pIC50 [9]: 6.15
pIC50 [10]: 6.05
pIC50 [11]: 6.42
pEC50 [13]: 6.47
Structure (SMILES): CC(C)c1ccc(Nc2ccc(C(=O)C(Cl)Cl)cc2[N+](=O)[O-])cc1
inhibition of growth at 10 µM [1]: 94%
inhibition of growth at 1 µM [2]: 38.6%
inhibition of growth at 10 µM [3]: 97%
inhibition of growth at 1 µM [4]: 75.2%
pIC50 [12]: 5.82

inhibition [5]: 39.4%
Structure (SMILES): CC(C)c1ccc(Oc2ccc(C(=O)C(Cl)Cl)cc2[N+](=O)[O-])cc1
inhibition of growth at 10 µM [1]: 85.7%
inhibition of growth at 1 µM [2]: 28.7%
inhibition of growth at 10 µM [3]: 90.7%
inhibition of growth at 1 µM [4]: 12.5%
